Experimental data: ChEMBL document CHEMBL4190394, “Discovery of Novel Pazopanib-Based HDAC and VEGFR Dual Inhibitors Targeting Cancer Epigenetics and Angiogenesis Simultaneously” (J Med Chem, 2018)
pIC50: −log10 of the molar value. Active and inactive are the calls of the source. No cut-off for these calls is given here.

Assays:
Histone deacetylase = type: protein assay, Homo sapiens
[1] = target: T1, Vascular endothelial growth factor receptor 2 (Homo sapiens, UniProt P35968); experiment: Inhibition of VEGFR-2 (unknown origin) at 0.2 uM after 40 mins by kinase-Glo assay relative to control
In short: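 VEGFR-2 tested at a single 200 nM concentration in a Kinase-Glo assay. Compound, kinase, substrate and ATP incubated 40 min at room temperature, then Kinase-Glo reagent added for 15 min and luminescence read. Inhibition rate reported. Replicates n ≥ 2.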

PC-3 = experiment: Antiproliferative activity against human PC3 cells after 72 hrs by MTT assay; type: functional, cell-based; settings: PC-3, 72 h
HT-1080 = experiment: Antiproliferative activity against human HT1080 cells after 72 hrs by MTT assay; type: functional, cell-based; settings: HT-1080, 72 h
KG-1 = experiment: Antiproliferative activity against human KG1 cells after 72 hrs by MTT assay; type: functional, cell-based; settings: KG-1, 72 h
HEL = experiment: Antiproliferative activity against human HEL cells after 72 hrs by MTT assay; type: functional, cell-based
MOLT-4 = experiment: Antiproliferative activity against human MOLT4 cells after 72 hrs by MTT assay; type: functional, cell-based; settings: MOLT-4, 72 h
K562 = experiment: Antiproliferative activity against human K562 cells after 72 hrs by MTT assay; type: functional, cell-based; settings: K562, 72 h
HT-29 [2] = experiment: Antiproliferative activity against human HT-29 cells after 72 hrs by MTT assay; type: functional, cell-based; settings: HT-29, 72 h
ACHN = experiment: Antiproliferative activity against human ACHN cells after 72 hrs by MTT assay; type: functional, cell-based
AGS = experiment: Antiproliferative activity against human AGS cells after 72 hrs by MTT assay; type: functional, cell-based
HeLa = experiment: Antiproliferative activity against human HeLa cells after 72 hrs by MTT assay; type: functional, cell-based
MDA-MB-231 = experiment: Antiproliferative activity against human MDA-MB-231 cells after 72 hrs by MTT assay; type: functional, cell-based; settings: MDA-MB-231, 72 h
[3] = target: T1, Vascular endothelial growth factor receptor 2; experiment: Inhibition of VEGF-stimulated VEGFR2 phosphorylation in human HUVEC cells at 100 nM preincubated for 2 hrs followed by VEGF stimulation by Western blot analysis; type: cell-based
In short: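 HUVECs pretreated 2 h with compound or DMSO, then stimulated with VEGF (50 ng/ml). Cells lysed in ice-cold RIPA and protein measured by BCA. Lysates run on SDS-PAGE and immunoblotted for phospho-VEGFR-2, with total VEGFR-2 as loading control. Detection by ECL.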

Histone deacetylase 2 = Histone deacetylase 2 (Homo sapiens, UniProt Q92769)
[4] = target: Protein deacetylase HDAC6 (Homo sapiens, UniProt Q9UBN7); experiment: Inhibition of HDAC6 (unknown origin) using fluorogenic Boc-Lys(acetyl)-AMC as substrate preincubated for 5 mins followed by substrate addition measured after 30 mins by fluorescence-based assay
Histone deacetylase 8 = Histone deacetylase 8 (Homo sapiens, UniProt Q9BY41); experiment: Inhibition of HDAC8 (unknown origin) using fluorogenic Boc-Lys(trifluoroacetyl)-AMC as substrate preincubated for 5 mins followed by substrate addition measured after 30 mins by fluorescence-based assay
HUVEC = experiment: Antiangiogenic activity in human HUVEC cells assessed as reduction in capillary-like tubular network formation at 0.1 uM after 6 hrs by phase-contrast microscopy; type: functional, cell-based
In short: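 HUVECs trypsinized and seeded at 40000/well on Matrigel polymerized 0.5 h at 37 °C. Cells held 6 h at 37 °C in M199 with 5% FBS, with compound or DMSO. Tube formation viewed and photographed by phase-contrast microscopy at 200 magnification. Three independent experiments.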

Thoracic aorta = experiment: Antiangiogenic activity in Sprague-Dawley rat thoracic aorta ring assessed as reduction in micro-vessel growth at 5 uM treated every day for 6 days by matrigel-based inverted microscopic analysis relative to control; type: functional, tissue-based
In short: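 Aortas taken from 4–6-week-old Sprague–Dawley rats, cut into 1-mm rings and embedded in Matrigel. Rings held 30 min at 37 °C, 5% CO2, then treated daily for 6 days with compound or 0.5% DMSO vehicle. Microvessel outgrowth photographed on day 7 at ×200. Three independent experiments.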

HT-29 [5] = experiment: Antitumor activity against human HT-29 cells xenografted in BALB/c nu mouse assessed as tumor growth level at 50 mg/kg, po administered for 25 consecutive days measured every 3 days during compound dosing relative to control; type: functional
In short: (§1)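 HT-29 cells (1×10^7) implanted s.c. in right flank of male BALB/c-nu mice aged 5–6 weeks. At about 100 mm³ (day 10), mice randomized 6 per group and dosed orally for 25 consecutive days. Controls received PBS with 5% DMSO. T/C is mean RTV (Vt/V0) treated over control. TGI taken from final tumor weights. Student's two-tailed t test.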

HT-29 [6] = experiment: Antitumor activity against human HT-29 cells xenografted in BALB/c nu mouse assessed as tumor growth inhibition at 50 mg/kg, po administered for 25 consecutive days measured every 3 days during compound dosing relative to control; type: functional; settings: HT-29, po, read-out: TGI
In short: as §1

Histone deacetylase 1 = Histone deacetylase 1 (Homo sapiens, UniProt Q13547); experiment: Inhibition of HDAC1 (unknown origin) using fluorogenic substrate preincubated for 5 mins followed by substrate addition measured after 30 mins by fluorescence-based assay
Histone deacetylase 3 = Histone deacetylase 3 (Homo sapiens, UniProt O15379)
Chain of Histone deacetylase 3 (O15379 whole entry): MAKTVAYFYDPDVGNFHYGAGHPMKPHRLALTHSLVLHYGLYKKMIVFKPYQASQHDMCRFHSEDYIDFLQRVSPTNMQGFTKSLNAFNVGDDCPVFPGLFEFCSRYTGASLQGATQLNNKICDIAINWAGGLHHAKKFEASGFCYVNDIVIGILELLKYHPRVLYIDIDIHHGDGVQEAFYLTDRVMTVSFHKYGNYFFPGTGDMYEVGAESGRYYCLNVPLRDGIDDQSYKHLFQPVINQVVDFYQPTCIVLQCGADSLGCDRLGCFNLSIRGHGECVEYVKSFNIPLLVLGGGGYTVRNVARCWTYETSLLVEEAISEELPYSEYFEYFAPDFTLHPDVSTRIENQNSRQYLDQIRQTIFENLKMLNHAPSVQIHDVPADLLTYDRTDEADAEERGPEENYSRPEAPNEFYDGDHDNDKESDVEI

T1 sequence (P35968 whole entry): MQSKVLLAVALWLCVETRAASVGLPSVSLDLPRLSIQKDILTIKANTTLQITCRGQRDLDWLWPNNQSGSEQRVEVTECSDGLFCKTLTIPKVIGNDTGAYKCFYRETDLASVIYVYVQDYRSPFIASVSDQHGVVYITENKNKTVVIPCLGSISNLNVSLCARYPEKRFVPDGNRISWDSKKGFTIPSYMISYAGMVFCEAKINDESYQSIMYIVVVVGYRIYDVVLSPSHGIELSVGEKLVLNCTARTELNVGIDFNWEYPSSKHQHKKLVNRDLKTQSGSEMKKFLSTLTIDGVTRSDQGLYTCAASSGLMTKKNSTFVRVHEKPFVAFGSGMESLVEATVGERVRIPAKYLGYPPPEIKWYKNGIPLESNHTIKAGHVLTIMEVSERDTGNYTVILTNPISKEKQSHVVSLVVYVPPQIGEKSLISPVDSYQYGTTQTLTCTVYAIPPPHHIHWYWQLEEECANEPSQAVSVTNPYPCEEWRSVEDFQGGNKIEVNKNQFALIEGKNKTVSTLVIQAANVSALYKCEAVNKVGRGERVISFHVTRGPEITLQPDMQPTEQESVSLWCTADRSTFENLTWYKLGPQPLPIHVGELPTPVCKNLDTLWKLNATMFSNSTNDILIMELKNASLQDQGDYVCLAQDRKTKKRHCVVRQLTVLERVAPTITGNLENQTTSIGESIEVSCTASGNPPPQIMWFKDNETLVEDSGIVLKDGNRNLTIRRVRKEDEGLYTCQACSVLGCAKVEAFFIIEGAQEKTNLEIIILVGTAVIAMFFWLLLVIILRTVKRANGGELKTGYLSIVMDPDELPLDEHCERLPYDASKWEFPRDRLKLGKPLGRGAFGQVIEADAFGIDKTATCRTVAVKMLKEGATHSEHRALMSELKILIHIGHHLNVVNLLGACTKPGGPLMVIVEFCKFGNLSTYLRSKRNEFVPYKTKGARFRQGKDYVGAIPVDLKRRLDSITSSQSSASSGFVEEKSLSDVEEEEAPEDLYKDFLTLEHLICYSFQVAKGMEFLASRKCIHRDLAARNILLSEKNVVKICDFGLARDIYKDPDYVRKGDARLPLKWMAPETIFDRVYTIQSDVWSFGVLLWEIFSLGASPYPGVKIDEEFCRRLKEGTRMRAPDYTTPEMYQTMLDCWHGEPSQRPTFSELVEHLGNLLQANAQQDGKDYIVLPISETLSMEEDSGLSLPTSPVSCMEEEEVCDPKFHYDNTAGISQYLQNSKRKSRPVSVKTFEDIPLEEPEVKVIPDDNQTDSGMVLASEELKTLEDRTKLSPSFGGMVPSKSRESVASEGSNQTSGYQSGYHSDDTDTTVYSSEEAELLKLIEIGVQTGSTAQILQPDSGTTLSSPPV
Chain of Histone deacetylase 2 (Q92769 whole entry): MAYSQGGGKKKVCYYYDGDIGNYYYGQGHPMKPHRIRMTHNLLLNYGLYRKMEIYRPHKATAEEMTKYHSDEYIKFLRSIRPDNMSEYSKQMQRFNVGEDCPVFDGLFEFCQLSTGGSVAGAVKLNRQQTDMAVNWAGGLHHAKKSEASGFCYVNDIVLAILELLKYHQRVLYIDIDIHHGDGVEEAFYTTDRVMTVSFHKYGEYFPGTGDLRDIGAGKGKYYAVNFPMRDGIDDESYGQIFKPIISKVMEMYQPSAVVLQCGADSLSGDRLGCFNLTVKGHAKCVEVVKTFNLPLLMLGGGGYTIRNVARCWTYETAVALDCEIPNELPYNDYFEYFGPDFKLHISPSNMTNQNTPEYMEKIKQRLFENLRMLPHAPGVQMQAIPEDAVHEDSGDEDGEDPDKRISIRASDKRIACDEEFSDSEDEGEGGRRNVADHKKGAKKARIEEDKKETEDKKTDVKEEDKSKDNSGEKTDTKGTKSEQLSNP
Chain of Histone deacetylase 1 (Q13547 whole entry): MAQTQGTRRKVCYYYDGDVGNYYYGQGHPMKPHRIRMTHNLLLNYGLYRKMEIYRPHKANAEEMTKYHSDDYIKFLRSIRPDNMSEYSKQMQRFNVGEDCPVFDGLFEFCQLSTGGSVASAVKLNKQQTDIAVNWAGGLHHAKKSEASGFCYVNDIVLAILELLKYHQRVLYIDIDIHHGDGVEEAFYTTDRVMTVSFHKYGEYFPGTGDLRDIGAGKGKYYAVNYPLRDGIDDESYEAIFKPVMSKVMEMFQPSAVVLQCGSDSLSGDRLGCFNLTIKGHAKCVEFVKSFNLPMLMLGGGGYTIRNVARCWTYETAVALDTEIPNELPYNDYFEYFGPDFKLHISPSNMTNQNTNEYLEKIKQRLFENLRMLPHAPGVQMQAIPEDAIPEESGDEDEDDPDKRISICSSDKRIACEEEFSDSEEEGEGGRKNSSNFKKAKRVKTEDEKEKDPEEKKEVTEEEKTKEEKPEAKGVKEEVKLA
Chain of Histone deacetylase 8 (Q9BY41 whole entry): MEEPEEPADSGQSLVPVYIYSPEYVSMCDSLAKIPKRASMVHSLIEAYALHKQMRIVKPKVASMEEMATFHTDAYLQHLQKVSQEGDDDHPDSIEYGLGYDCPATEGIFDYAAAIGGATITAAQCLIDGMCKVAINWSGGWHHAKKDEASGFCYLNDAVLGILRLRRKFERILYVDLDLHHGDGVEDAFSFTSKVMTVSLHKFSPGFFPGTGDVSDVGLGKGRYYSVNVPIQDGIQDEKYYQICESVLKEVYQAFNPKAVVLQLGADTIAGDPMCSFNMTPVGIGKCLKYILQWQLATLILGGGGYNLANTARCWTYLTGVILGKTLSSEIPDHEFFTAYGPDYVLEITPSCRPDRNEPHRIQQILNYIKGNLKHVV
Chain of Protein deacetylase HDAC6 (Q9UBN7 whole entry): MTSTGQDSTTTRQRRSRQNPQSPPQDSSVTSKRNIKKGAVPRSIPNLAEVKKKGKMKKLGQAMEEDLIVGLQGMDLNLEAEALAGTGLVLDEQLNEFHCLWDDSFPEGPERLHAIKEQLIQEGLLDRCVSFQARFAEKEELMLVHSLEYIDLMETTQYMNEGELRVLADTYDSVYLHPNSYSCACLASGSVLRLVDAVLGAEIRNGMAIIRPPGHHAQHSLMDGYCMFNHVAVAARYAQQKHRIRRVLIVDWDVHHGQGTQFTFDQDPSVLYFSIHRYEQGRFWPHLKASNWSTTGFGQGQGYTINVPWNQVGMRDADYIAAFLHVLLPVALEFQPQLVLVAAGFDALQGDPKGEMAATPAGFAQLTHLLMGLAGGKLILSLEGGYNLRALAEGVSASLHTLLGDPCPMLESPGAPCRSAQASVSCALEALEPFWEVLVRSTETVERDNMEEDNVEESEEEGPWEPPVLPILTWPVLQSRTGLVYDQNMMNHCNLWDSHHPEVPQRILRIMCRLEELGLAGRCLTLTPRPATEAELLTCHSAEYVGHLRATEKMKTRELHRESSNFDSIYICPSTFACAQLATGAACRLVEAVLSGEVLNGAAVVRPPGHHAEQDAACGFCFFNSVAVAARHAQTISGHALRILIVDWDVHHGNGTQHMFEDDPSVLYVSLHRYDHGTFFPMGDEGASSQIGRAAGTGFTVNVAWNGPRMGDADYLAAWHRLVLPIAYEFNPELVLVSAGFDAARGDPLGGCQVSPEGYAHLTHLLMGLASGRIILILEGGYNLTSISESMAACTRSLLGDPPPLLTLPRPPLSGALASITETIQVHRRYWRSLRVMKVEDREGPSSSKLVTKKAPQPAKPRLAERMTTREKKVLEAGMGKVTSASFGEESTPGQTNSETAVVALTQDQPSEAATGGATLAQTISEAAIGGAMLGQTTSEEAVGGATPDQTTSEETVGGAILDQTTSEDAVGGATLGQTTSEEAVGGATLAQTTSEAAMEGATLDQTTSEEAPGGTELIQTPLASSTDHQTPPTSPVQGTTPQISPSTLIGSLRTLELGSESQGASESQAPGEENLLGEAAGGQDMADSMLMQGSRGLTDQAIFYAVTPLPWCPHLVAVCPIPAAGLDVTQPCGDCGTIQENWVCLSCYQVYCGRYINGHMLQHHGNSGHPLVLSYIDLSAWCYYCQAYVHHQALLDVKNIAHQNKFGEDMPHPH

Structure (SMILES)	IC50 (Histone deacetylase)	inhibition [1]	pIC50 (PC-3)	pIC50 (MOLT-4)	pIC50 (K562)	pIC50 (KG-1)	pIC50 (HEL)	further results
Cc1c2ccc(N(C)c3ccnc(Nc4ccc(C(=O)NCC(=O)NO)cc4)n3)cc2nn1C	> 20000 nM	95%						
Nc1ccccc1NC(=O)c1ccc(CNC(=O)OCc2cccnc2)cc1 [ENTINOSTAT]			< 5.30	6.35	5.44	< 5.30	6.36	pIC50 (HT-29 [2]): 5.51; pIC50 (ACHN): 5.62; pIC50 (AGS): 6.47; pIC50 (HeLa): < 5.30; pIC50 (MDA-MB-231): 5.59; pIC50 (HT-1080): < 5.30; inhibition [3]: inactive
Cc1ccc(Nc2nccc(N(C)c3ccc4c(C)n(C)nc4c3)n2)cc1C(=O)NO	> 20000 nM	74%						
Cc1c2ccc(N(C)c3ccnc(Nc4ccc(/C=C/C(=O)NO)cc4)n3)cc2nn1C	1400 nM	95%	5.80	6.23	5.78	5.99	6.12	pIC50 (HT-29 [2]): 5.53; pIC50 (ACHN): 5.41; pIC50 (AGS): < 5.30; pIC50 (HeLa): 5.31; pIC50 (MDA-MB-231): 5.59; pIC50 (HT-1080): 5.49; pIC50 (Histone deacetylase 2): 5.28; pIC50 [4]: 5.99; pIC50 (Histone deacetylase 8): 5.54
Cc1c2ccc(N(C)c3ccnc(Nc4ccc(C(=O)NCCC(=O)NO)cc4)n3)cc2nn1C	> 20000 nM	99%						
Cc1ccc(Nc2nccc(N(C)c3ccc4c(C)n(C)nc4c3)n2)cc1S(N)(=O)=O [PAZOPANIB]		95%	< 5.30	< 5.30	< 5.30	< 5.30	< 5.30	pIC50 (HT-29 [2]): < 5.30; pIC50 (ACHN): < 5.30; pIC50 (AGS): < 5.30; pIC50 (HeLa): < 5.30; pIC50 (MDA-MB-231): < 5.30; pIC50 (HT-1080): < 5.30; inhibition [3]: Active; Activity (HUVEC): Active; Activity (Thoracic aorta): Active; T/C (HT-29 [5]): 61%; inhibition in vivo at 50 mg/kg (HT-29 [6]): 44%
Cc1c2ccc(N(C)c3ccnc(Nc4cccc(/C=C/C(=O)NO)c4)n3)cc2nn1C	3000 nM	97%						
Cc1c2ccc(N(C)c3ccnc(Nc4cccc(C(=O)Nc5ccccc5N)c4)n3)cc2nn1C	21300 nM	63%						
Cc1ccc(Nc2nccc(N(C)c3ccc4c(C)n(C)nc4c3)n2)cc1C(=O)NCCCCCC(=O)NO	820 nM	87%						
Cc1c2ccc(N(C)c3ccnc(Nc4cccc(C(=O)NO)c4)n3)cc2nn1C	> 20000 nM	77%						
Cc1c2ccc(N(C)c3ccnc(Nc4ccc(C(=O)NO)cc4)n3)cc2nn1C	11300 nM	99%						

Further lines, with some results ahead:

IC50 (Histone deacetylase)	inhibition [1]	pIC50 (PC-3)	pIC50 (MOLT-4)	pIC50 (K562)	Structure (SMILES)	pIC50 (KG-1)	pIC50 (HEL)	further results
17 nM	98%	< 5.30	6.22	5.54	Cc1c2ccc(N(C)c3ccnc(Nc4ccc(C(=O)NCCCCCC(=O)NO)cc4)n3)cc2nn1C	5.64	5.59	pIC50 (HT-1080): < 5.30
15100 nM	94%				Cc1c2ccc(N(C)c3ccnc(Nc4ccc(C(=O)NCCCCC(=O)Nc5ccccc5N)cc4)n3)cc2nn1C			
5000 nM	93%	< 5.30	5.94	5.38	Cc1c2ccc(N(C)c3ccnc(Nc4ccc(C(=O)NCCCCCCC(=O)Nc5ccccc5N)cc4)n3)cc2nn1C	5.50	5.94	
25 nM	92%	5.47	6.57	5.96	Cc1c2ccc(N(C)c3ccnc(Nc4ccc(C(=O)NCCCCCCCC(=O)NO)cc4)n3)cc2nn1C	6.03	5.98	pIC50 (HT-1080): < 5.30
3000 nM	95%	< 5.30	6.06	5.37	Cc1c2ccc(N(C)c3ccnc(Nc4ccc(C(=O)NCCCCCC(=O)Nc5ccccc5N)cc4)n3)cc2nn1C	5.50	5.69	
19000 nM	96%				Cc1c2ccc(N(C)c3ccnc(Nc4ccc(C(=O)NCCCC(=O)Nc5ccccc5N)cc4)n3)cc2nn1C			
19800 nM	99%				Cc1c2ccc(N(C)c3ccnc(Nc4ccc(C(=O)NCCCC(=O)NO)cc4)n3)cc2nn1C			
180 nM	90%				Cc1c2ccc(N(C)c3ccnc(Nc4cccc(C(=O)NCCCCCC(=O)NO)c4)n3)cc2nn1C			
680 nM	94%				Cc1c2ccc(N(C)c3ccnc(Nc4ccc(C(=O)NCCCCC(=O)NO)cc4)n3)cc2nn1C			
8700 nM	92%	< 5.30	6.25	5.40	Cc1c2ccc(N(C)c3ccnc(Nc4ccc(C(=O)NCCCCCCCC(=O)Nc5ccccc5N)cc4)n3)cc2nn1C	5.57	6.31	pIC50 (HT-29 [2]): 5.53; pIC50 (ACHN): 5.44; pIC50 (AGS): < 5.30; pIC50 (HeLa): 5.51; pIC50 (MDA-MB-231): 5.59; pIC50 (HT-1080): < 5.30; pIC50 (Histone deacetylase 1): 5.84; pIC50 (Histone deacetylase 2): 5.90; pIC50 (Histone deacetylase 3): 6.18
> 20000 nM	97%				Cc1c2ccc(N(C)c3ccnc(Nc4ccc(C(=O)NCCC(=O)Nc5ccccc5N)cc4)n3)cc2nn1C			
> 20000 nM	98%				Cc1c2ccc(N(C)c3ccnc(Nc4ccc(C(=O)NCC(=O)Nc5ccccc5N)cc4)n3)cc2nn1C			
